Series [1] can be described thus: Partition coefficient (logP). The series is classed as physicochemical. To be noted: octanol/water.
Series [2] relates to rhinovirus A2. In words: Antirhinovirus activity was assessed and the maximum testable concentration that causes no apparent effects on the cell monolayers was determined against HRV-2 virus in vitro. The format is functional, human rhinovirus type 2.
The test system of a further series is Human rhinovirus sp. In words: Mean of MIC's was determined for the five types of virus like HRV-2, HRV-1A,HRV-22,HRV-41 and HRV-50. The series is classed as functional. The essentials:
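MIC measured by plaque reduction against HRV-2 first. The value is the mean of the MICs across these five serotypes.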

In another series the test system is rhinovirus B14. In words: Tested for antirhinoviral activity against the rhinovirus serotype 14. The series is classed as functional, human rhinovirus type 14. To be noted: Rhinovirus B. In outline:
(§1)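 Selected compounds were tested across a 15-serotype rhinovirus panel: the five secondary serotypes plus 10 more. An MIC was recorded for each serotype. MIC80, the concentration inhibiting 80% of serotypes tested, was also derived from this panel.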

The subject of series [3] is rhinovirus A2. In words: Tested for antirhinoviral activity against the rhinovirus serotype 2. The series is classed as functional, human rhinovirus type 2. The settings on record: Rhinovirus A. The essentials: as §1
In another series the test system is rhinovirus A21. In words: Tested for antirhinoviral activity against the rhinovirus serotype 21. The settings on record: Rhinovirus A. The series is classed as functional. In outline:
as §1

For another series, the system named is rhinovirus A22. In words: Tested for antirhinoviral activity against the rhinovirus serotype 22. The format is functional. The settings on record: Rhinovirus A. The essentials: as §1
For a further series, the system named is rhinovirus A25. In words: Tested for antirhinoviral activity against the rhinovirus serotype 25. The series is classed as functional. The settings on record: Rhinovirus A. In outline: as §1
The subject of another series is rhinovirus A30. In words: Tested for antirhinoviral activity against the rhinovirus serotype 30. The series is classed as functional. To be noted: Rhinovirus A. In outline: as §1
Another series has as its system rhinovirus A41. In words: Tested for antirhinoviral activity against the rhinovirus serotype 41. The series is classed as functional. The settings on record: Rhinovirus A. In outline:
as §1

The test system of the next series is rhinovirus A50. In words: Tested for antirhinoviral activity against the rhinovirus serotype 50. The series is classed as functional. To be noted: Rhinovirus A. The essentials:
as §1

A further series deals with rhinovirus B6. In words: Tested for antirhinoviral activity against the rhinovirus serotype 6. The format is functional. The settings on record: Rhinovirus B. The essentials: as §1
In a further series the test system is rhinovirus A67. In words: Tested for antirhinoviral activity against the rhinovirus serotype 67. The format is functional. To be noted: Rhinovirus A. The essentials: as §1
A further series concerns rhinovirus B86. In words: Tested for antirhinoviral activity against the rhinovirus serotype 86. The format is functional. The settings on record: Rhinovirus B. In outline: as §1
Another series relates to rhinovirus A89. In words: Tested for antirhinoviral activity against the rhinovirus serotype 89. The series is classed as functional, human rhinovirus type 89. To be noted: Rhinovirus A. In outline:
as §1

Another series deals with rhinovirus A15. In words: Tested for antirhinoviral activity against the rhinovirus serotype 15. The format is functional. To be noted: Rhinovirus A. The essentials:
as §1

The test system of the next series is Human rhinovirus 1A. In words: Tested for antirhinoviral activity against the rhinovirus serotype 1A. The series is classed as functional. In outline:
as §1

A further series concerns rhinovirus A1B. In words: Tested for antirhinoviral activity against the rhinovirus serotype 1B. The series is classed as functional, human rhinovirus type 1b. To be noted: Rhinovirus A. In outline:
as §1

The subject of series [4] is rhinovirus A2. In words: Antiviral activity determined by ability to inhibit the HRV-2( human rhinovirus type -2) virus by plaque reduction assay in vitro. To be noted: Rhinovirus A. The format is functional. In outline: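 Plaque reduction assay against human rhinovirus type 2 (HRV-2), following an earlier reported method. The value is the MIC, the minimum inhibitory concentration.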

Series [5] deals with human rhinovirus (15-serotype panel). In words: Antirhinovirus activity was determined by the ability to inhibit the growth of 80% of a panel of 15 human rhinovirus serotypes.

Converted amounts (≈) assume the structure as drawn. Where only a bound is given, the exact number is not on record here.

Regarding `C=Cc1cc(C2=NCCO2)ccc1OCCCCCc1cc(C)no1`, the logP in [1] worked out at 4.65. Besides, the MTL with rhinovirus A2 [2] amounted to 18 µM. The MIC in the series on Human rhinovirus sp. is 0.8 µM (≈ 0.272 µg/mL); in the series with rhinovirus B14 it was 1.7 µM (≈ 0.579 µg/mL); in the series with rhinovirus A2 [3] it was 0.2 µM (≈ 0.0681 µg/mL); in the series with rhinovirus A21, 0.09 µM (≈ 0.0306 µg/mL); against rhinovirus A22 it was 0.5 µM (≈ 0.17 µg/mL); against rhinovirus A25 it was 1.7 µM (≈ 0.579 µg/mL). For the same compound, the MIC against rhinovirus A30 turned out to be 0.1 µM (≈ 0.034 µg/mL); with rhinovirus A41, 1.3 µM (≈ 0.443 µg/mL); against rhinovirus A50, 1.2 µM (≈ 0.409 µg/mL); against rhinovirus B6, 2.4 µM (≈ 0.817 µg/mL); against rhinovirus A67 it was 0.4 µM (≈ 0.136 µg/mL); in the series with rhinovirus B86 it was 1.6 µM (≈ 0.545 µg/mL). Further, the MIC in the series on rhinovirus A89 was found to be 0.1 µM (≈ 0.034 µg/mL); in the series with rhinovirus A15 it was 0.7 µM (≈ 0.238 µg/mL); in the series on Human rhinovirus 1A, 1.2 µM (≈ 0.409 µg/mL); with rhinovirus A1B, 0.3 µM (≈ 0.102 µg/mL); with rhinovirus A2 [4], 0.2 µM (≈ 0.0681 µg/mL). The compound further displayed an MIC80 in series [5] of 1.6 µM (≈ 0.545 µg/mL).
For `Cc1cc(CCCCCOc2ccc(C3=NCCO3)cc2N(C)C)on1`, in the series with rhinovirus A2 [2], the MTL worked out at 17 µM. For the same compound, the results for the MIC in the series with Human rhinovirus sp. and against rhinovirus A2 [4] were greater than 17 µM and 0.2 µM (≈ 0.0715 µg/mL), respectively.
For the compound `Cc1cc(CCCCCOc2ccc(C3=NCCO3)cc2N)on1`, the logP in series [1] is 2.83. The MTL in the series on rhinovirus A2 [2] is 19 µM. For the same compound, the MIC in the series with Human rhinovirus sp. amounted to 7 µM (≈ 2.31 µg/mL); in the series on rhinovirus A2 [4] it was 0.91 µM (≈ 0.3 µg/mL).
With `C=CCc1cc(C2=NCCO2)ccc1OCCCCCc1cc(C)no1`, the logP in [1] stood at 4.93. In addition, the MTL in the series on rhinovirus A2 [2] was 8.8 µM. Further, the MIC came to 1.1 µM (≈ 0.39 µg/mL) with Human rhinovirus sp.; 3.4 µM (≈ 1.21 µg/mL) against rhinovirus B14; 0.08 µM (≈ 0.0284 µg/mL) in the series on rhinovirus A2 [3]; 0.4 µM (≈ 0.142 µg/mL) with rhinovirus A21; 0.5 µM (≈ 0.177 µg/mL) with rhinovirus A22; 3.4 µM (≈ 1.21 µg/mL) in the series on rhinovirus A25. For the same compound, the MIC with rhinovirus A30 stood at 0.8 µM (≈ 0.284 µg/mL); with rhinovirus A41, 3.4 µM (≈ 1.21 µg/mL); against rhinovirus A50, 0.4 µM (≈ 0.142 µg/mL); in the series with rhinovirus B6, 1.7 µM (≈ 0.603 µg/mL); against rhinovirus A67, 1.1 µM (≈ 0.39 µg/mL); with rhinovirus B86, 2.1 µM (≈ 0.744 µg/mL). Besides, the MIC worked out at 0.6 µM (≈ 0.213 µg/mL) with rhinovirus A89; 1.6 µM (≈ 0.567 µg/mL) against rhinovirus A15; 1.4 µM (≈ 0.496 µg/mL) against Human rhinovirus 1A; 0.1 µM (≈ 0.0354 µg/mL) with rhinovirus A1B; 0.08 µM (≈ 0.0284 µg/mL) in the series on rhinovirus A2 [4]. In addition, in [5], the MIC80 turned out to be 2.1 µM (≈ 0.744 µg/mL).
`Cc1cc(CCCCCOc2ccc(C3=NCCO3)cc2C(F)(F)F)on1` came in with a logP in [1] of 4.38. The MTL in the series on rhinovirus A2 [2] was 3.4 µM. Also, the MIC worked out at 0.4 µM (≈ 0.153 µg/mL) against Human rhinovirus sp.; 3 µM (≈ 1.15 µg/mL) against rhinovirus B14; 0.03 µM (≈ 0.0115 µg/mL) in the series on rhinovirus A2 [3]; 0.03 µM (≈ 0.0115 µg/mL) against rhinovirus A21; 0.07 µM (≈ 0.0268 µg/mL) in the series on rhinovirus A22; 0.2 µM (≈ 0.0765 µg/mL) against rhinovirus A25. In addition, the MIC against rhinovirus A30 worked out at 0.3 µM (≈ 0.115 µg/mL); with rhinovirus A41, 0.2 µM (≈ 0.0765 µg/mL); against rhinovirus A50 it was 1.1 µM (≈ 0.421 µg/mL); against rhinovirus B6 it was 1.8 µM (≈ 0.688 µg/mL); against rhinovirus A67, 0.2 µM (≈ 0.0765 µg/mL); in the series with rhinovirus B86, 0.03 µM (≈ 0.0115 µg/mL). Besides, the MIC is 0.2 µM (≈ 0.0765 µg/mL) in the series with rhinovirus A89; 0.2 µM (≈ 0.0765 µg/mL) against rhinovirus A15; 0.4 µM (≈ 0.153 µg/mL) against Human rhinovirus 1A; 0.04 µM (≈ 0.0153 µg/mL) against rhinovirus A1B; 0.03 µM (≈ 0.0115 µg/mL) against rhinovirus A2 [4]. Also, in series [5], the MIC80 turned out to be 1.1 µM (≈ 0.421 µg/mL).
On to `Cc1cc(CCCCCCCOc2ccc(C3=NCCO3)cc2)on1` [DISOXARIL], for which the MTL in the series with rhinovirus A2 [2] came out at 18 µM. The MIC in the series on Human rhinovirus sp. is greater than 18 µM; in the series with rhinovirus A2 [4] it was 3.5 µM (≈ 1.2 µg/mL).
In [1], `CCc1cc(C2=NCCO2)ccc1OCCCCCc1cc(C)no1` displayed a logP of 4.71. Besides, in the series with rhinovirus A2 [2], the MTL came to 9.1 µM. For the same compound, the MIC with Human rhinovirus sp. came out at 1.8 µM (≈ 0.616 µg/mL); against rhinovirus B14, 1.1 µM (≈ 0.377 µg/mL); with rhinovirus A2 [3], 0.06 µM (≈ 0.0205 µg/mL); against rhinovirus A21, 0.04 µM (≈ 0.0137 µg/mL); in the series with rhinovirus A22 it was 0.1 µM (≈ 0.0342 µg/mL); against rhinovirus A25, 4 µM (≈ 1.37 µg/mL). In addition, the MIC in the series on rhinovirus A30 stood at 0.1 µM (≈ 0.0342 µg/mL); against rhinovirus A41 it was 6.7 µM (≈ 2.29 µg/mL); in the series with rhinovirus A50, 0.1 µM (≈ 0.0342 µg/mL); in the series on rhinovirus B6, 3.2 µM (≈ 1.1 µg/mL); with rhinovirus A67, 0.3 µM (≈ 0.103 µg/mL); against rhinovirus B86, 1.9 µM (≈ 0.651 µg/mL). Further, the MIC in the series on rhinovirus A89 stood at 0.07 µM (≈ 0.024 µg/mL); in the series with rhinovirus A15, 0.4 µM (≈ 0.137 µg/mL); with Human rhinovirus 1A, 2 µM (≈ 0.685 µg/mL); in the series with rhinovirus A1B it was 0.09 µM (≈ 0.0308 µg/mL); against rhinovirus A2 [4], 0.06 µM (≈ 0.0205 µg/mL). This compound also yielded an MIC80 in series [5] of 2 µM (≈ 0.685 µg/mL).
The compound `Cc1cc(CCCCCOc2ccc(C3=NCCO3)cc2C(F)F)on1` came in with a logP in [1] of 4.59. For the same compound, the MTL with rhinovirus A2 [2] turned out to be 17 µM. Further, the MIC worked out at 1 µM (≈ 0.364 µg/mL) against Human rhinovirus sp.; 2 µM (≈ 0.729 µg/mL) with rhinovirus B14; 0.05 µM (≈ 0.0182 µg/mL) with rhinovirus A2 [3]; 0.05 µM (≈ 0.0182 µg/mL) in the series with rhinovirus A21; 0.05 µM (≈ 0.0182 µg/mL) against rhinovirus A22; 0.9 µM (≈ 0.328 µg/mL) in the series on rhinovirus A25. The MIC against rhinovirus A30 came out at 0.09 µM (≈ 0.0328 µg/mL); against rhinovirus A41, 2 µM (≈ 0.729 µg/mL); against rhinovirus A50, 2 µM (≈ 0.729 µg/mL); against rhinovirus B6, 0.3 µM (≈ 0.109 µg/mL); in the series with rhinovirus A67 it was 0.2 µM (≈ 0.0729 µg/mL); against rhinovirus B86 it was 1.7 µM (≈ 0.619 µg/mL). For the same compound, the MIC against rhinovirus A89 was 0.02 µM (≈ 0.00729 µg/mL); with rhinovirus A15, 0.2 µM (≈ 0.0729 µg/mL); with Human rhinovirus 1A, 0.8 µM (≈ 0.292 µg/mL); in the series with rhinovirus A1B, 0.08 µM (≈ 0.0292 µg/mL); in the series on rhinovirus A2 [4], 0.06 µM (≈ 0.0219 µg/mL). For the same compound, the MIC80 in series [5] worked out at 2 µM (≈ 0.729 µg/mL).
In the case of `Cc1cc(CCCCCCCOc2ccc(C3=NCCO3)cc2Cl)on1`, in the series with rhinovirus A2 [2], the MTL worked out at 17 µM. The MIC against Human rhinovirus sp. is 2.3 µM (≈ 0.867 µg/mL); against rhinovirus A2 [4], 0.1 µM (≈ 0.0377 µg/mL). In series [5], this compound showed an MIC80 of 2.8 µM (≈ 1.06 µg/mL).
With `Cc1cc(CCCCCOc2ccc(C3=NCCO3)cc2CO)on1`, in the series on rhinovirus A2 [2], the MTL was determined as 9 µM. The same compound yielded an MIC against rhinovirus A2 [4] of 7.1 µM (≈ 2.45 µg/mL).

These data come from ChEMBL document CHEMBL1123677, “Structure-activity studies of 5-[[4-(4,5-dihydro-2-oxazolyl) phenoxy]alkyl]-3-methylisoxazoles: inhibitors of picornavirus uncoating” (J Med Chem, 1987).
